Experimental data taken from ChEMBL document CHEMBL1156107, “Synthesis of new alkylaminooxysterols with potent cell differentiating activities: identification of leads for the treatment of cancer and neurodegenerative diseases” (J Med Chem, 2009).
Calls of active or inactive are those of the source. No cut-off for these calls is given here.

Legend:
P19 [1] = assay: Cytotoxicity against mouse P19 cells after 3 days by trypan blue exclusion assay; format: functional, cell-based; conditions: p19
Method in brief: (§1)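 U937 and P19 cells treated with compound. Cell death scored by trypan blue exclusion, with cells scraped, suspended in 0.25% w/v trypan blue in PBS and counted in a Malassez cell. IC50 is the concentration giving 50% cytotoxicity.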

P19 [2] = assay: Induction of neurite outgrowth in mouse P19 cells at 2 to 5 uM after 48 hrs by crystal violet staining; format: functional, cell-based
SH-SY5Y [3] = assay: Induction of neurite outgrowth in human SH-SY5Y cells at 2 to 5 uM after 48 hrs by crystal violet staining; format: functional, cell-based
N2a [4] = assay: Induction of neurite outgrowth in mouse Neuro2a cells at 2 to 5 uM after 48 hrs by crystal violet staining; format: functional, cell-based
U-937 [5] = assay: Induction of dendrite out growth in IL-4/GMCSF-stimulated human U937 cells assessed as dendrite length at 100 nM after 48 hrs by light microscopy; format: functional
Method in brief: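 U937 cells at 1.1 × 10⁶ cells/mL were primed with 10 ng/mL PMA for 48 h in RPMI with 10% heat-inactivated serum. Adherent cells were then given 100 ng/mL IL-4 plus 100 ng/mL GM-CSF or 100 nM compound for 48 h. Dendrite length scored by light microscopy, from none to over 100 μm with a contact network.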

SK-N-SH [6] = assay: Induction of neurite outgrowth in human SK-N-SH cells at 2 to 5 uM after 48 hrs by crystal violet staining; format: functional, cell-based
U-937 [7] = assay: Cytotoxicity against human U937 cells after 3 days by trypan blue exclusion assay; format: functional, cell-based; conditions: u-937; method in brief: as §1
P19 [8] = assay: Induction of dendrite out growth in IL-4/GMCSF-stimulated mouse P19 cells assessed as dendrite length at 100 nM after 48 hrs by light microscopy; format: functional
U-87MG ATCC [9] = assay: Induction of neurite outgrowth in human U87 cells at 2 to 5 uM after 48 hrs by crystal violet staining; format: functional, cell-based
SK-N-SH [10] = assay: Induction of neurite outgrowth in human SK-N-SH cells at 40 to 60 uM after 48 hrs by crystal violet staining; format: functional, cell-based
SH-SY5Y [11] = assay: Induction of neurite outgrowth in human SH-SY5Y cells at 40 to 60 uM after 48 hrs by crystal violet staining; format: functional, cell-based
U-87MG ATCC [12] = assay: Induction of neurite outgrowth in human U87 cells at 40 to 60 uM after 48 hrs by crystal violet staining; format: functional, cell-based
N2a [13] = assay: Induction of neurite outgrowth in mouse Neuro2a cells at 40 to 60 uM after 48 hrs by crystal violet staining; format: functional, cell-based
P19 [14] = assay: Induction of neurite outgrowth in mouse P19 cells at 40 to 60 uM after 48 hrs by crystal violet staining; format: functional, cell-based
SK-MEL-28 = assay: Cytotoxicity against human SK-MEL-28 cells up to 20 uM after 72 hrs by trypan blue exclusion assay; format: functional, cell-based
Method in brief: (§2)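 Tumor lines grown at 37 °C in 5% CO₂, in RPMI 1640 or DMEM with FBS. Cells exposed to compound from 10 nM to 20 μM for 72 h. Cytotoxicity counted by trypan blue exclusion: cells scraped, suspended in 0.25% w/v trypan blue in PBS and counted in a Malassez cell under light microscopy. IC50 is the concentration giving 50% cytotoxicity.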

P19 [15] = assay: Cytotoxicity against mouse P19 cells up to 20 uM after 3 days by trypan blue exclusion assay; format: functional, cell-based; method in brief: as §1
U-937 [16] = assay: Cytotoxicity against human U937 cells up to 20 uM after 3 days by trypan blue exclusion assay; format: functional, cell-based; method in brief: as §1
SH-SY5Y [17] = assay: Induction of neurite outgrowth in human SH-SY5Y cells at 100 nM after 48 hrs by crystal violet staining; format: functional, cell-based
Method in brief: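 Cells exposed to 100 nM compound for 48 h on poly-D-lysine-coated inserts with a 3 μm pore membrane. Neurites crossing the membrane were methanol-fixed and stained, cell bodies were removed, and the dye was extracted and read at 562 nm.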

P19 [18] = assay: Induction of mouse P19 cell differentiation into neuron assessed as stimulation of beta-3 tubulin expression at 10 nM after 48 hrs by immunocytochemistry; format: functional, cell-based
Method in brief: (§3)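 P19 cells seeded at 10 000/well and treated with vehicle or 10 nM compound. Cells fixed in 4% paraformaldehyde, permeabilized with 1% BSA/0.05% saponin and blocked in 3% BSA. Stained with anti-MAP2A (1/100) or anti-β3-tubulin (1/200) for 1 h at room temperature, then TRITC secondary, and viewed by fluorescence microscopy.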

P19 [19] = assay: Induction of mouse P19 cell differentiation into neuron assessed as stimulation of MAP2A expression at 10 nM after 48 hrs by immunocytochemistry; format: functional, cell-based; method in brief: as §3
HCT-8 = assay: Cytotoxicity against human HCT8 cells up to 20 uM after 72 hrs by trypan blue exclusion assay; format: functional, cell-based; method in brief: as §2
U-87MG ATCC [20] = assay: Induction of neurite outgrowth in human U87 cells at 100 nM after 48 hrs by crystal violet staining; format: functional, cell-based
SK-N-SH [21] = assay: Cytotoxicity against human SK-N-SH cells up to 20 uM after 72 hrs by trypan blue exclusion assay; format: functional, cell-based; method in brief: as §2
P19 [22] = assay: Induction of mouse P19 cell differentiation into neuron assessed as stimulation of NMDAR1 expression at 10 nM after 48 hrs by Western blotting; format: functional, cell-based
Method in brief: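 P19 cells treated with 10 nM compound for 48 h and lysed in Tris pH 7.4 RIPA-type buffer. Proteins run on 7.5% SDS-PAGE and blotted to PVDF. Probed overnight at 4 °C with anti-NMDAR1 (1:1000), with GAPDH as loading control, and detected by enhanced chemiluminescence.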

A549 = assay: Cytotoxicity against human A549 cells up to 20 uM after 72 hrs by trypan blue exclusion assay; format: functional, cell-based; method in brief: as §2
U-937 [23] = assay: Cytotoxicity against human U937 cells up to 20 uM after 72 hrs by trypan blue exclusion assay; format: functional, cell-based; method in brief: as §2
B16-F10 = assay: Cytotoxicity against mouse B16F10 cells up to 20 uM after 72 hrs by trypan blue exclusion assay; format: functional, cell-based; method in brief: as §2
NB-4 = assay: Cytotoxicity against human NB4 cells up to 20 uM after 72 hrs by trypan blue exclusion assay; format: functional, cell-based; method in brief: as §2
P19 [24] = assay: Cytotoxicity against mouse P19 cells up to 20 uM after 72 hrs by trypan blue exclusion assay; format: functional, cell-based; method in brief: as §2
SW-620 = assay: Cytotoxicity against human SW620 cells up to 20 uM after 72 hrs by trypan blue exclusion assay; format: functional, cell-based; method in brief: as §2
N2a [25] = assay: Cytotoxicity against mouse Neuro2a cells up to 20 uM after 72 hrs by trypan blue exclusion assay; format: functional, cell-based; method in brief: as §2
SK-N-SH [26] = assay: Induction of neurite outgrowth in human SK-N-SH cells at 100 nM after 48 hrs by crystal violet staining; format: functional, cell-based
TS/A = assay: Cytotoxicity against mouse TSA cells up to 20 uM after 72 hrs by trypan blue exclusion assay; format: functional, cell-based; method in brief: as §2
P19 [27] = assay: Induction of neurite outgrowth in mouse P19 cells at 100 nM after 48 hrs by crystal violet staining; format: functional, cell-based
Mus musculus = organism: Mus musculus; assay: Neuroprotective activity in mouse motoneuron assessed as cell proliferation at 10 nM treated for 3 days measured on day 2 to 6 post-treatment by cell counting method; format: functional; conditions: in the assay text read “cell survival” for “cell proliferation”
Method in brief: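 Purified mouse motoneurons; solvent vehicle, 100 ng/mL BDNF or 10 nM test agent added immediately after seeding; cells counted at days 2, 3, 4 and 6; surviving motoneurons expressed as percentage.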

N2a [28] = assay: Induction of neurite outgrowth in mouse Neuro2a cells at 100 nM after 48 hrs by crystal violet staining; format: functional, cell-based
MCF7 = assay: Cytotoxicity against human MCF7 cells up to 20 uM after 72 hrs by trypan blue exclusion assay; format: functional, cell-based; method in brief: as §2
U-87MG ATCC [29] = assay: Cytotoxicity against human U87 cells up to 20 uM after 72 hrs by trypan blue exclusion assay; format: functional, cell-based; method in brief: as §2
KG-1 = assay: Cytotoxicity against human KG1 cells up to 20 uM after 72 hrs by trypan blue exclusion assay; format: functional, cell-based; method in brief: as §2
P19 [30] = assay: Induction of neuritogenesis in mouse P19 cells assessed as dendrite expansion at 10 nM after 48 hrs by light microscopy; format: functional, cell-based
Method in brief: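 P19 embryonal carcinoma cells exposed to 10 nM or solvent vehicle for 48 h; dendrite expansion and cell-contact network assessed by light microscopy.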

SH-SY5Y [31] = assay: Cytotoxicity against human SH-SY5Y cells up to 20 uM after 72 hrs by trypan blue exclusion assay; format: functional, cell-based; method in brief: as §2

SMILES: CC1=C(/C=C/C(C)=C/C=C/C(C)=C/C(=O)O)C(C)(C)CCC1 [TRETINOIN]
- IC50 (P19 [1]): Not Active
- Activity (P19 [2]): Active
- Activity (SH-SY5Y [3]): Active
- Activity (N2a [4]): Active
- Activity (U-937 [5]): inactive
- Activity (SK-N-SH [6]): Active
- IC50 (U-937 [7]): Not Active
- Activity (P19 [8]): inactive
- Activity (U-87MG ATCC [9]): Active

SMILES: CC/C=C\C/C=C\C/C=C\C/C=C\C/C=C\C/C=C\CCC(=O)O
- Activity (SK-N-SH [10]): Active
- Activity (SH-SY5Y [11]): Active
- Activity (U-87MG ATCC [12]): Active
- Activity (N2a [13]): Active
- Activity (P19 [14]): Active

SMILES: CC(C)CCC[C@@H](C)[C@H]1CC[C@H]2C3=C[C@@H](NCCCNCCCCN)[C@@]4(O)C[C@@H](O)CC[C@]4(C)[C@H]3CC[C@]12C [DENDROGENIN B]
- Activity (SK-MEL-28): inactive
- Activity (P19 [15]): inactive
- Activity (U-937 [16]): inactive
- Activity (SH-SY5Y [17]): Active
- Activity (P19 [18]): Active
- Activity (P19 [19]): Active
- Activity (HCT-8): inactive
- Activity (U-87MG ATCC [20]): Active
- Activity (SK-N-SH [21]): inactive
- IC50 (P19 [1]): Not Active
- Activity (P19 [22]): Active
- Activity (A549): inactive
- Activity (U-937 [23]): inactive
- Activity (B16-F10): inactive
- Activity (U-937 [5]): <5 um
- Activity (NB-4): inactive
- Activity (P19 [24]): inactive
- IC50 (U-937 [7]): Not Active
- Activity (SW-620): inactive
- Activity (N2a [25]): inactive
- Activity (P19 [8]): > 100 um
- Activity (SK-N-SH [26]): Active
- Activity (TS/A): inactive
- Activity (P19 [27]): Active
- Activity (Mus musculus): Active
- Activity (N2a [28]): Active
- Activity (MCF7): inactive
- Activity (U-87MG ATCC [29]): inactive
- Activity (KG-1): inactive
- Activity (P19 [30]): Active
- Activity (SH-SY5Y [31]): inactive
